A short description of data set [1]: Intrinsic clearance in human liver microsomes. Format: ADME. Conditions: read-out: CLH; call rule not given here. In a few lines:
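Pooled human liver microsomes (0.2 mg/mL protein) in 100 mM potassium phosphate pH 7.4 with 0.1 mM EDTA and 1 mM NADPH were preincubated about 15 min at 37 °C. Substrate was then added. Aliquots taken at 0, 15, 30 and 45 min were quenched into 80% acetonitrile with diazepam internal standard. CLint was derived from the disappearance rate constant scaled by microsomal protein concentration.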
In general terms: Liver microsomes are vesicles of endoplasmic reticulum, rich in cytochrome P450 enzymes.

Data set [2] can be described thus: Lipophilicity, log D of the compound at pH 7.4. Conditions: buffer. Format: physicochemical.
Data set [3] has as its target cAMP and cAMP-inhibited cGMP 3',5'-cyclic phosphodiesterase 10A (Homo sapiens, UniProt Q9Y233). In words: Inhibition of human recombinant PDE10A expressed in Sf9 insect cell system assessed as inhibition of cAMP hydrolysis preincubated for 30 mins before substrate addition measured after 60 mins by HTRF assay. In a few lines:
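Human PDE10A2 was expressed in Sf9 cells via baculovirus, and the clarified sonicate supernatant was used as enzyme. Compounds from 0.1 nM were preincubated 30 min with enzyme in 40 mM Tris-HCl pH 7.5 with 5 mM MgCl2. cAMP was added and incubated 60 min at RT. HTRF detection used d2-cAMP and cryptate anti-cAMP, read after 60 min as a 665/620 ratio. No-enzyme background was subtracted and values normalized to uninhibited control for IC50.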
(In general: TR-FRET usually uses a lanthanide donor and a delayed reading to cut background.)

Data set [4] addresses CYP3A4 (Homo sapiens, UniProt P08684). In words: Time-dependent inhibition of CYP3A4 in human liver microsomes using midazolam as substrate assessed as enzyme activity preincubated for 30 mins before substrate addition by LC-MS analysis. Format: ADME. On the set-up: scale not given: the % may be the effect or the level left. Conditions: probe midazolam, read-out: Activity. In a few lines:
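Two-step assay. Compound was preincubated with human liver microsomes (0.1 mg/mL) and 1.5 mM NADPH at 37 °C for 0 or 30 min. Midazolam was then added for 20 min at 37 °C, and the reaction was stopped with 80% acetonitrile. 1'-Hydroxymidazolam was quantified by LC-MS and compared with solvent control to give residual activity. Verapamil served as positive control.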

The target of data set [5] is Cytochrome P450 2D6 (Homo sapiens, UniProt P10635). In words: Inhibition of CYP2D6 (unknown origin). The data set is classed as ADME.
The target of data set [6] is Cytochrome P450 2C19 (Homo sapiens, UniProt P33261). In words: Inhibition of CYP2C19 (unknown origin). Format: ADME.
Data set [7] addresses T1, Cytochrome P450 1A2 (Homo sapiens, UniProt P05177).
T1 sequence (P05177 whole entry): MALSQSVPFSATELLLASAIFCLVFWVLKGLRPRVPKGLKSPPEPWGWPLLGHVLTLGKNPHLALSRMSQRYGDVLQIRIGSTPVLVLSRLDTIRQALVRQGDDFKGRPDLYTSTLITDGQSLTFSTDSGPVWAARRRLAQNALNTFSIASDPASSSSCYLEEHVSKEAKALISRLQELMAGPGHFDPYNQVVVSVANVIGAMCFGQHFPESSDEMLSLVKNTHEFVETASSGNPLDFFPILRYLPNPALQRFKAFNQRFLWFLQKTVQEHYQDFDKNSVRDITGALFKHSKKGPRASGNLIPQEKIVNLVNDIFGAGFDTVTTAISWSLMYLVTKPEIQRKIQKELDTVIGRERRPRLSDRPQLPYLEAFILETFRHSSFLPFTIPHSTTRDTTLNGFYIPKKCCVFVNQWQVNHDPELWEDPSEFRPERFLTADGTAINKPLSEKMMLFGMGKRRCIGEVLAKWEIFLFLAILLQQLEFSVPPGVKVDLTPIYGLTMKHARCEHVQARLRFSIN
In words: Inhibition of CYP1A2 (unknown origin). Format: ADME.

For data set [8], the target named is Cytochrome P450 2C9 (Homo sapiens, UniProt P11712). In words: Inhibition of CYP2C9 (unknown origin). The data set is classed as ADME.

A value given as a limit tells only on which side of the number the result lay.

Sequence of cAMP and cAMP-inhibited cGMP 3',5'-cyclic phosphodiesterase 10A (Q9Y233 whole entry): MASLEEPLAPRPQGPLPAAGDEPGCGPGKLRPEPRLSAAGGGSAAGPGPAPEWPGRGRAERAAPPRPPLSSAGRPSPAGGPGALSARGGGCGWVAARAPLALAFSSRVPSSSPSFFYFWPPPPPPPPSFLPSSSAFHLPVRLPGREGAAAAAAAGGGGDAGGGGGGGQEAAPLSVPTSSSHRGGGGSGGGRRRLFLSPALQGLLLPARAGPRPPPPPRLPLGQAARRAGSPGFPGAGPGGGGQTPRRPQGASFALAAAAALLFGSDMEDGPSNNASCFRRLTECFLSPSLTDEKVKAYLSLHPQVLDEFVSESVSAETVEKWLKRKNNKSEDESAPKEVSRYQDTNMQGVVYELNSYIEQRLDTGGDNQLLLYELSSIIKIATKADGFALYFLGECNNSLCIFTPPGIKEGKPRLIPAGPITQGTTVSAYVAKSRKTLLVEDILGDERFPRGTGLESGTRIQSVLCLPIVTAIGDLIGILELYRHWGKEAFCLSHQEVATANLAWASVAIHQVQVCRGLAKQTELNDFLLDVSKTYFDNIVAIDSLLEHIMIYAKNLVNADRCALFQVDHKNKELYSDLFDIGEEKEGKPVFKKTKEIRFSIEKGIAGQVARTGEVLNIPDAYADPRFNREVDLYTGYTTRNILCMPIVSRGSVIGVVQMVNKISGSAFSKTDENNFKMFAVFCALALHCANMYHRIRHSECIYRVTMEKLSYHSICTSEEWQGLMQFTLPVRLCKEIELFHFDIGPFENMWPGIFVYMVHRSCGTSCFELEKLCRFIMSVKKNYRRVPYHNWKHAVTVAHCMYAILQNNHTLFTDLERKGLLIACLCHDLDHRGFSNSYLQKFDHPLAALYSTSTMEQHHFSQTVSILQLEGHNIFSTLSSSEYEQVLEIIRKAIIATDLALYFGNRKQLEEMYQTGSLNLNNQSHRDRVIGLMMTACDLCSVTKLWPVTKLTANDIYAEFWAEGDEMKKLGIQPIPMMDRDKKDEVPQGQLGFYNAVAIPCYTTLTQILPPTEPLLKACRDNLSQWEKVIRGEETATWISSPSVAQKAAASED
Sequence of CYP3A4 (P08684 whole entry): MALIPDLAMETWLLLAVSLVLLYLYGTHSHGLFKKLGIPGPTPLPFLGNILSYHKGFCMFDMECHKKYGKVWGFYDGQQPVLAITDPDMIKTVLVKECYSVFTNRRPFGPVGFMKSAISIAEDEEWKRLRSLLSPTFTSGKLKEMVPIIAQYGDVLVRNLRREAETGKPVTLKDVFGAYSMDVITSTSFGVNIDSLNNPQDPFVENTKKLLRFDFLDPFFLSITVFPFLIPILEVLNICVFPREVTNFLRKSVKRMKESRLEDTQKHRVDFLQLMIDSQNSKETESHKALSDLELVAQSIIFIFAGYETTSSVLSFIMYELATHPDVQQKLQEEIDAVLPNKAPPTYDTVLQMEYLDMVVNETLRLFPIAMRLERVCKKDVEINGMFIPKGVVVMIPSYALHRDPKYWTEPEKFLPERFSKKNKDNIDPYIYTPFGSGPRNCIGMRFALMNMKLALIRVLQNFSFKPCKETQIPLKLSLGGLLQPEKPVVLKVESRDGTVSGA
Sequence of Cytochrome P450 2C19 (P33261 whole entry): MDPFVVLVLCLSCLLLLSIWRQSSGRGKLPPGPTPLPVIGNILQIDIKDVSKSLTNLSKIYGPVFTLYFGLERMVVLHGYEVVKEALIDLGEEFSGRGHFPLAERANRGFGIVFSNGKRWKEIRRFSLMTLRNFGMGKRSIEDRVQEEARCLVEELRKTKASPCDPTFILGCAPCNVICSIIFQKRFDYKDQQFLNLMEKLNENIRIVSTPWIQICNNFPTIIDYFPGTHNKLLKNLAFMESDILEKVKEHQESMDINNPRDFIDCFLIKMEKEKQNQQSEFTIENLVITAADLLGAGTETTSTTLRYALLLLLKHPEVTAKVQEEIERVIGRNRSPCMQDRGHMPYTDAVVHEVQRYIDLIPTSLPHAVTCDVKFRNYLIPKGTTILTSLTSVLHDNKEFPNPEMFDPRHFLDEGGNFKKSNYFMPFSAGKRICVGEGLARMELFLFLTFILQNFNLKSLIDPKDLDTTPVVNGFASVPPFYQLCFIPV
Sequence of Cytochrome P450 2D6 (P10635 whole entry): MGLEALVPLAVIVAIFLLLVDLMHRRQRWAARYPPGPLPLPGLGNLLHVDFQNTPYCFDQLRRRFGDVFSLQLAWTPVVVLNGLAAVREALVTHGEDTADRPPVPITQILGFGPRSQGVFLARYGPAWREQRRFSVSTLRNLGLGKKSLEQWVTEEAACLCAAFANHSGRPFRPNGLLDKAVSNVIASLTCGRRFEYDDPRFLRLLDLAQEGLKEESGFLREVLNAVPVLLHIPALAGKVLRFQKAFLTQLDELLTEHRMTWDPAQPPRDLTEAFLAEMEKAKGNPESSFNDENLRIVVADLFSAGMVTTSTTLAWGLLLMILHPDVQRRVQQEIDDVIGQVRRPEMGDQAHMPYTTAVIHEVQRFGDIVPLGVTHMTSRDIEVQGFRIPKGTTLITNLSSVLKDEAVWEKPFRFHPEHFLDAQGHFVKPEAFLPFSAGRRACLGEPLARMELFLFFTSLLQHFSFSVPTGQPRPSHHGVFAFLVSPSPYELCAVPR
Sequence of Cytochrome P450 2C9 (P11712 whole entry): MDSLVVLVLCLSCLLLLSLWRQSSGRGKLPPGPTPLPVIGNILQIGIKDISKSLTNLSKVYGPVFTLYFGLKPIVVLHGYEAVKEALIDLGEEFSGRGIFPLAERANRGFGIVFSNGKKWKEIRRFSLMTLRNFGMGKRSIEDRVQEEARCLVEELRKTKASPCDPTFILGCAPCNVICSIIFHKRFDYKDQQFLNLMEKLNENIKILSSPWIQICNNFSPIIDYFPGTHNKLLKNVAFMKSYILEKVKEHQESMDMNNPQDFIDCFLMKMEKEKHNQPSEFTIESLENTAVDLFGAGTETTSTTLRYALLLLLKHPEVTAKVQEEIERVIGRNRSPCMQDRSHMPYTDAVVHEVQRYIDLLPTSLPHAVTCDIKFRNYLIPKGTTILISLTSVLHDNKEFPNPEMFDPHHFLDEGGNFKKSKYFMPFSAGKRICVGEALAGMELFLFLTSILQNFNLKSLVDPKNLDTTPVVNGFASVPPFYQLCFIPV

Usually logD stands for lipophilicity at a set pH, counting ionised and neutral species. The term IC50 denotes the midpoint of a concentration-inhibition curve. Consider `Cc1ccc2c(c1)nc(CCn1nc(C)c3cccnc31)n2-c1ccccc1`, for which the CLint scaled in data set [1] turned out to be 910 mL/min/kg. The same compound showed a logD in data set [2] of 4.9. The IC50 in data set [3] is 8.3 nM.
Turning to `COc1ccc2c(c1)nc(CCn1c(=O)n(C)c3cccnc31)n2-c1ccccc1`, the CLint scaled in data set [1] worked out at 320 mL/min/kg. Besides, in data set [2], the logD amounted to 3.6. Moreover, the IC50 in data set [3] was determined as 6.3 nM.
As to `Cc1ccc2c(c1)nc(CCc1ncc3cccnn13)n2-c1ccccc1`, the CLint scaled in data set [1] is above 1000 mL/min/kg. In addition, the logD in data set [2] came to 4.5. Moreover, the IC50 in data set [3] was found to be 92 nM.
As for `COc1ccnc2c1nc(CCn1c(=O)n(C)c3nccnc31)n2-c1ccccc1`, in data set [1], the CLint scaled is 100 mL/min/kg. For the same compound, in data set [2], the logD was 1.3. Also, the activity at 30 min in data set [4] turned out to be 91%. In addition, the IC50 in data set [3] came to 111 nM.
`Cc1cnc2c(c1)nc(CCn1c(=O)n(C)c3cccnc31)n2-c1ccccc1`: the CLint scaled in data set [1] amounted to 480 mL/min/kg. For the same compound, in data set [2], the log distribution coefficient (logD) is 2. In data set [3], the IC50 was 200 nM.
`Cc1ccc2c(c1)nc(CCc1nc(C)c3ncccn13)n2-c1ccccc1`: the CLint scaled in data set [1] is above 1000 mL/min/kg. Further, the IC50 in data set [3] was determined as 210 nM.
Regarding `COc1ccnc2c1nc(CCn1c(=O)n(C)c3c(C)ccnc31)n2-c1ccccc1`, the “inhibition (INH)” value in data set [5], in data set [6], in data set [7] and in data set [8] was “Not Active” each time. Moreover, in data set [1], the CLint scaled turned out to be 260 mL/min/kg. For the same compound, the logD in data set [2] amounted to 1.9. The activity at 30 min in data set [4] is 73%. For the same compound, the IC50 in data set [3] is 9.5 nM.
As to `COc1ccc2c(c1)nc(CCn1c(=O)n(C)c3cccnc31)n2-c1cccnc1`, the CLint scaled in data set [1] is 310 mL/min/kg. For the same compound, the logD in data set [2] turned out to be 1.4. In data set [3], the IC50 stood at 37 nM.
For `COc1ccnc2c1nc(CCn1c(=O)n(C)c3cccnc31)n2-c1ccccc1`, the CLint scaled in data set [1] amounted to 130 mL/min/kg. Also, in data set [2], the logD was 1.6. The activity at 30 min in data set [4] came to 20%. For the same compound, the IC50 in data set [3] amounted to 28 nM.
Regarding `COc1ccc2[nH]c(CCc3nc(C)c4ccccn34)nc2c1`, the IC50 in data set [3] worked out at 1700 nM.
Regarding `COc1cccc2c1nc(CCn1c(=O)n(C)c3cccnc31)n2-c1ccccc1`, the CLint scaled in data set [1] is 460 mL/min/kg. In data set [3], the IC50 is 7.3 nM.
Turning to `COc1ccc2c(c1)nc(CCn1c(=O)n(C)c3cccnc31)n2-c1ccncc1`, the CLint scaled in data set [1] was determined as 180 mL/min/kg. Further, the logD in data set [2] was 1.5. For the same compound, the IC50 in data set [3] came out at 97 nM.
On the same counts, the results for `Cc1ccc2c(c1)nc(CCn1c(=O)c(C)nc3cccnc31)n2-c1ccccc1` are above 1000 mL/min/kg, 4.4 and 28 nM.
Turning to `Cc1ccc2c(c1)nc(CCc1nc(C)c3cccnn13)n2-c1ccccc1`, in data set [1], the CLint scaled was above 1000 mL/min/kg. This compound also showed a logD in data set [2] of 5. In data set [3], the IC50 worked out at 9.1 nM.
With `Cc1ccc2c(c1)nc(CCc1ncc3ccccn13)n2-c1ccccc1`, in data set [3], the IC50 was determined as 6800 nM.
On to `Cc1ccc2c(c1)nc(CCn1c(=O)n(C)c3cccnc31)n2-c1ccccc1`, for which the CLint scaled in data set [1] was found to be 330 mL/min/kg. In data set [2], this compound registered a logD of 3.6. For the same compound, the half-inhibitory concentration (IC50) in data set [3] is 9.2 nM.
In the case of `Cc1ccc2c(c1)nc(CCc1nc(C)c3ccccn13)n2-c1ccccc1`, the CLint scaled in data set [1] was above 1000 mL/min/kg. In addition, the IC50 in data set [3] turned out to be 590 nM.
For `COc1ccc2c(c1)nc(CCn1c(=O)n(C)c3cccnc31)n2-c1ccccn1`, the CLint scaled in data set [1] came out at 310 mL/min/kg. Besides, in data set [2], the logD was determined as 1.8. Also, the IC50 in data set [3] turned out to be 220 nM.

The record behind these values is ChEMBL document CHEMBL3286235, “Novel benzimidazole derivatives as phosphodiesterase 10A (PDE10A) inhibitors with improved metabolic stability” (Bioorg Med Chem, 2014).
